The source of these data is ChEMBL document CHEMBL1126267, “A novel synthesis and potent antiinflammatory activity of 4-hydroxy-2(1H)-oxo-1-phenyl-1,8-naphthyridine-3-carboxamides” (1992).

Common to all, as to format: functional
Common to all, as to settings: route oral

Test [1] concerns Rattus norvegicus. The experiment in a line: Inhibition of Zymosan-induced rat's paw edema(ZPE) after peroral administration of 100 mg/kg dose. Put shortly:
(§1)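 Male Wistar rats (about 150 g) were dosed orally with compound suspended in 5% arabic gum, 1 h before a subplantar hind-paw injection of 0.1 mL saline. The irritant was 1% zymosan for 33 or 1% λ-carrageenin for 34. Paw volume was measured by plethysmograph before dosing and at 4 h (zymosan) or 3 h (carrageenin). Swelling is relative to initial volume, as mean ± SEM. % inhibition is versus the control group's mean swelling.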

In test [2] the test system is Rattus norvegicus. The experiment in a line: Antiinflammatory activity on Carrageenan rat's paw edema(CPE) after peroral administration of 100 mg/kg dose with control swelling of 64.2%. (Carrageenan injected into the paw causes an acute inflammation.)
The subject of test [3] is Rattus norvegicus. The experiment in a line: Antiinflammatory activity on Zymosan-induced rat's paw edema(ZPE) after peroral administration of 100 mg/kg dose with control swelling of 71.7%. Put shortly:
(§2)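 Male Wistar rats weighing about 150 g were dosed orally with compound suspended in 5% arabic gum. 1 h later, 1% zymosan in 0.1 mL saline was injected subplantarly into the hind paw. Paw volume was measured by plethysmograph before dosing and 4 h after zymosan, with edema as the volume difference. Inhibition % was derived from mean swelling versus the control group.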

Test [4] concerns Rattus norvegicus. The experiment in a line: Inhibition of carrageenan-induced rat's paw edema (CPE) after peroral administration of 100 mg/kg dose. Put shortly:
as §1

For test [5], the system named is Rattus norvegicus. The experiment in a line: Compound was tested for the inhibition of rat reversed passive Arthus pleurisy after peroral administration of 100 mg/kg dose at 0.37 mL of exudate volume with 0.46 mL of control (injected intrapleurally). An outline of the steps:
(§3)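 Male Wistar rats (about 250 g) were given compound orally before the antiserum. Under ether anesthesia, 0.2 mL rabbit anti-egg albumin antiserum was injected intrapleurally. After 30 min, egg albumin (15 mg/100 g body weight in 0.1 mL saline) was given iv. Rats were killed 4.5 h later and the thoracic cavity was rinsed with 5 mL saline. Exudate volume and infiltrated cell number were measured, with inhibition % versus controls as mean ± SEM.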

For test [6], the system named is Rattus norvegicus. The experiment in a line: Compound was tested for the inhibition of rat reversed passive Arthus pleurisy after peroral administration of 100 mg/kg dose at 1.59+/-0.13*10e6 no of cells with 2.17*10e6 cells of control. Put shortly: as §3
In test [7] the test system is Rattus norvegicus. The experiment in a line: Compound was tested for the inhibition of rat reversed passive Arthus pleurisy after peroral administration of 100 mg/kg dose at 0.33 mL of exudate volume with 0.46 mL of control (injected intrapleurally). An outline of the steps:
as §3

The subject of test [8] is Rattus norvegicus. The experiment in a line: Compound was tested for the inhibition of rat reversed passive Arthus pleurisy after peroral administration of 100 mg/kg dose at 1.69*10e6 no of cells with 2.17*10e6 cells of control. An outline of the steps:
as §3

Test [9] concerns Rattus norvegicus. The experiment in a line: Antiinflammatory activity on Carrageenan rat's paw edema(CPE) after peroral administration of 100 mg/kg dose with control swelling of 81.0%.
Test [10] relates to Rattus norvegicus. The experiment in a line: Antiinflammatory activity on Zymosan-induced rat's paw edema(ZPE) after peroral administration of 100 mg/kg dose with control swelling of 52.2%. An outline of the steps: as §2
The subject of test [11] is Rattus norvegicus. The experiment in a line: Compound was tested for the inhibition of rat reversed passive Arthus pleurisy after peroral administration of 100 mg/kg dose at 0.94 mL of exudate volume with 0.86 mL of control (injected intrapleurally). An outline of the steps: as §3
Test [12] has as its system Rattus norvegicus. The experiment in a line: Compound was tested for the inhibition of rat reversed passive Arthus pleurisy after peroral administration of 100 mg/kg dose at 4.35*10e6 no of cells with 3.62*10e6 cells of control. Put shortly:
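Male Wistar rats (about 250 g) under ether received 0.2 mL rabbit anti-egg-albumin antiserum intrapleurally. Thirty min later they got 15 mg EA/100 g body weight in 0.1 mL saline iv. Compounds were given orally beforehand. Rats were killed 4.5 h after induction and the thoracic cavity rinsed with 5 mL saline. Exudate volume and infiltrated cell count were read as mean ± SE. % inhibition is versus control.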

The inhibition in vivo is the change of the read-out against control, counted positive when it falls. `O=C(Nc1ccccc1)c1c(O)c2cccnc2n(-c2ccccc2)c1=O`: the inhibition in vivo at 100 mg/kg with Rattus norvegicus [1] was 4.6%; in the test with Rattus norvegicus [4], -15%. The Swelling with Rattus norvegicus [2] worked out at 73.8%; in the test with Rattus norvegicus [3], 68.4%.

In the case of `O=C(Nc1cnccn1)c1c(O)c2cccnc2n(-c2ccccc2)c1=O`, the inhibition in vivo at 100 mg/kg was found to be 24.3% in the test with Rattus norvegicus [5], 29.6% in the test with Rattus norvegicus [1], 26.7% with Rattus norvegicus [6] and 21.2% in the test on Rattus norvegicus [4]. Besides, the Swelling with Rattus norvegicus [2] is 50.6%; in the test on Rattus norvegicus [3], 50.5%.

`O=C(NC1CCN(Cc2ccccc2)CC1)c1c(O)c2cccnc2n(-c2ccccc2)c1=O`: the inhibition in vivo at 100 mg/kg in the test with Rattus norvegicus [7] worked out at 32.4%; in the test on Rattus norvegicus [1], 1.7%; in the test on Rattus norvegicus [8], 22.1%; in the test on Rattus norvegicus [4] it was 1.2%. Also, the Swelling in the test with Rattus norvegicus [9] worked out at 80.8%; with Rattus norvegicus [10] it was 51.3%.

Take `CN(C)CCNC(=O)c1c(O)c2cccnc2n(-c2ccccc2)c1=O`: the inhibition in vivo at 100 mg/kg with Rattus norvegicus [11] was -10.4%; in the test on Rattus norvegicus [1], 22.6%; in the test on Rattus norvegicus [12], -16.6%; with Rattus norvegicus [4], 18.4%. The Swelling in the test with Rattus norvegicus [2] is listed as 52.4%; with Rattus norvegicus [3], 55.5%.
